The target in one series is T1, Endothelin-1 receptor (Homo sapiens, UniProt P25101).
T1 sequence (P25101 whole entry): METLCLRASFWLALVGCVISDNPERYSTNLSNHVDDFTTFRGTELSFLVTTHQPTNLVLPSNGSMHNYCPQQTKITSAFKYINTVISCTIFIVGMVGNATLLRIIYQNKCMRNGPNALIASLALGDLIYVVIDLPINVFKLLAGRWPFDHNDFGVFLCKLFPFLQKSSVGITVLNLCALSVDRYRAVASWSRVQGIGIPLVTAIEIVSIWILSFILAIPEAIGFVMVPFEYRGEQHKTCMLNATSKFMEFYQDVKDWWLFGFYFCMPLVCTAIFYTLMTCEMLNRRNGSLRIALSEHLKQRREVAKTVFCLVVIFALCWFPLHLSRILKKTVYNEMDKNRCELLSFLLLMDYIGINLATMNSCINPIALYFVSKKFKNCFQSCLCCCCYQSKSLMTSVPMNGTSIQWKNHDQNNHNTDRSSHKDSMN
The experiment in a line: Antagonist activity at ETA receptor in human SKNMC cells assessed as inhibition of endothelin-1-mediated Ca2+ mobilization by fura-2/AM dye-based spectrofluorimetric method.

The next series has as its target Cytochrome P450 2D6 (Homo sapiens, UniProt P10635). The experiment in a line: Drug metabolism assessed as human recombinant CYP2D6-mediated metabolite formation by measuring parent compound remaining at 5 uM in presence of NADPH after 30 mins by LC-MS/MS analysis. To be noted: recombinant enzyme, 0.5 h. The format is ADME. In outline:
(§1)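 Substrate at 5 μM final in 100 mM potassium phosphate, pH 7.4, incubated with human liver microsomes or baculovirus-expressed recombinant CYP3A4, 2D6 or 2C9. Reaction started with 1 mM NADPH and run 0, 15 and 30 min at 37 °C. Stopped with ice-cold acetonitrile containing labetalol internal standard, then centrifuged. Supernatant analysed by LC-MS/MS on a C18 column at 40 °C. Blank was enzyme without substrate.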

Series [1] is described as follows: Drug metabolism in human liver microsomes assessed as formation of 4-tert-butyl-N-(6-(2-hydroxyethoxy)-5-(2-hydroxyphenoxy)-2,2'-bipyrimidin-4-yl)benzenesulfonamide at 5 uM in presence of NADPH after 30 mins by LC-MS/MS analysis. Format: ADME. The conditions noted are these: 0.5 h. An outline of the steps: as §1
On the technique in general: Liver microsomes are vesicles of endoplasmic reticulum, rich in cytochrome P450 enzymes.

The target of series [2] is T2, Cytochrome P450 2C9 (Homo sapiens, UniProt P11712). The experiment in a line: Drug metabolism assessed as human recombinant CYP2C9-mediated formation of 4-(1-hydroxy-2-methylpropan-2-yl)-N-(6-(2-hydroxyethoxy)-5-(2-methoxyphenoxy)-2,2'-bipyrimidin-4-yl)benzenesulfonamide at 5 uM in presence of NADPH after 30 mins by LC-MS/MS analysis. The format is ADME. The conditions noted are these: recombinant enzyme, 0.5 h. An outline of the steps: as §1

Series [3] is described as follows: Drug metabolism in human liver microsomes assessed as formation of 4-(1-hydroxy-2-methylpropan-2-yl)-N-(6-(2-hydroxyethoxy)-5-(2-methoxyphenoxy)-2,2'-bipyrimidin-4-yl)benzenesulfonamide at 5 uM in presence of NADPH after 30 mins by LC-MS/MS analysis. The conditions noted are these: 0.5 h. The format is ADME. An outline of the steps:
as §1

Series [4] addresses T2, Cytochrome P450 2C9. The experiment in a line: Drug metabolism assessed as human recombinant CYP2C9-mediated metabolite formation by measuring parent compound remaining at 5 uM in presence of NADPH after 30 mins by LC-MS/MS analysis. Format: ADME. The conditions noted are these: recombinant enzyme, 0.5 h. In outline:
as §1

A short description of series [5]: Cytotoxicity against CHOK1 cells assessed as decrease in cell viability after 24 hrs by MTT assay. Format: toxicity, cell-based, Cricetulus griseus. The conditions noted are these: Chinese hamster, CHO-K1 cells. An outline of the steps:
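CHO-k1 cells grown in phenol-red-free DMEM/F-12 with 10% FBS, seeded at 20,000 cells/well and allowed to attach overnight. Exposure was 24 h to 0.1–200 μM, with DMSO as vehicle control. MTT at 1 mg/mL for 3 h at 37 °C, formazan dissolved in DMSO, absorbance read at 570 nm. Data given as % OD of vehicle control; IC50 taken from dose–response curve fits.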
(In general: Tetrazolium assays rely on reduction of a dye to a coloured formazan, in cell work by metabolically active cells.)

Series [6] can be described thus: Metabolic stability in human liver microsomes assessed as parent compound remaining at 5 uM in presence of NADPH after 30 mins by LC-MS/MS analysis. The conditions noted are these: read-out: Stability. The format is ADME. An outline of the steps: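 Pooled human liver microsomes in 100 mM potassium phosphate, pH 7.4, with test compound at 5 μM final. Reaction started with 1 mM NADPH (final) and run at 37 °C in a shaking water bath for 0, 15 and 30 min. Stopped with an equal volume of ice-cold acetonitrile containing 0.6 μM labetalol as internal standard. Protein was spun out and the supernatant analysed by LC-MS/MS. Blank had no compound.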

Series [7] is described as follows: Retention time of the compound. Format: physicochemical.
Series [8] deals with T3, Cytochrome P450 3A4 (Homo sapiens, UniProt P08684). The experiment in a line: Drug metabolism assessed as human recombinant CYP3A4-mediated formation of 4-(1-hydroxy-2-methylpropan-2-yl)-N-(6-(2-hydroxyethoxy)-5-(2-methoxyphenoxy)-2,2'-bipyrimidin-4-yl)benzenesulfonamide at 5 uM in presence of NADPH after 30 mins by LC-MS/MS analysis. The format is ADME. To be noted: recombinant enzyme, 0.5 h. An outline of the steps: as §1

Series [9] is described as follows: Drug metabolism in human liver microsomes assessed as formation of 4-(1-hydroxy-2-methylpropan-2-yl)-N-(6-(2-hydroxyethoxy)-5-(2-hydroxyphenoxy)-2,2'-bipyrimidin-4-yl)benzenesulfonamide at 5 uM in presence of NADPH after 30 mins by LC-MS/MS analysis. Format: ADME. To be noted: 0.5 h. In outline:
as §1

Series [10] has as its target T3, Cytochrome P450 3A4. The experiment in a line: Drug metabolism assessed as human recombinant CYP3A4-mediated formation of 4-(1-hydroxy-2-methylpropan-2-yl)-N-(6-(2-hydroxyethoxy)-5-(2-hydroxyphenoxy)-2,2'-bipyrimidin-4-yl)benzenesulfonamide at 5 uM in presence of NADPH after 30 mins by LC-MS/MS analysis. Format: ADME. The conditions noted are these: recombinant enzyme, 0.5 h. An outline of the steps: as §1

Series [11] concerns the target T3, Cytochrome P450 3A4. The series is described as follows: Drug metabolism assessed as human recombinant CYP3A4-mediated metabolite formation by measuring parent compound remaining at 5 uM in presence of NADPH after 30 mins by LC-MS/MS analysis. The format is ADME. To be noted: recombinant enzyme, 0.5 h. In outline: as §1
Series [12] addresses T3, Cytochrome P450 3A4. The series is described as follows: Drug metabolism assessed as human recombinant CYP3A4-mediated formation of 4-tert-butyl-N-(6-(2-hydroxyethoxy)-5-(2-hydroxyphenoxy)-2,2'-bipyrimidin-4-yl)benzenesulfonamide at 5 uM in presence of NADPH after 30 mins by LC-MS/MS analysis. The format is ADME. The conditions noted are these: recombinant enzyme, 0.5 h. In outline:
as §1

Series [13] is described as follows: Drug level in human liver microsomes treated with bosentan at 5 uM in presence of NADPH after 30 mins by LC-MS/MS analysis. To be noted: 0.5 h. Format: ADME. In outline:
as §1

The target in series [14] is T3, Cytochrome P450 3A4. The series is described as follows: Drug level assessed as human recombinant CYP3A4-mediated compound formation treated with bosentan at 5 uM in presence of NADPH after 30 mins by LC-MS/MS analysis. Format: ADME. To be noted: recombinant enzyme, 0.5 h. In outline:
as §1

The target in series [15] is T2, Cytochrome P450 2C9. The series is described as follows: Drug level assessed as human recombinant CYP2C9-mediated compound formation treated with bosentan at 5 uM in presence of NADPH after 30 mins by LC-MS/MS analysis. Format: ADME. To be noted: recombinant enzyme, 0.5 h. In outline: as §1
Series [16] has as its target T4, Endothelin receptor type B (Homo sapiens) (UniProt P24530).
T4 sequence (whole entry): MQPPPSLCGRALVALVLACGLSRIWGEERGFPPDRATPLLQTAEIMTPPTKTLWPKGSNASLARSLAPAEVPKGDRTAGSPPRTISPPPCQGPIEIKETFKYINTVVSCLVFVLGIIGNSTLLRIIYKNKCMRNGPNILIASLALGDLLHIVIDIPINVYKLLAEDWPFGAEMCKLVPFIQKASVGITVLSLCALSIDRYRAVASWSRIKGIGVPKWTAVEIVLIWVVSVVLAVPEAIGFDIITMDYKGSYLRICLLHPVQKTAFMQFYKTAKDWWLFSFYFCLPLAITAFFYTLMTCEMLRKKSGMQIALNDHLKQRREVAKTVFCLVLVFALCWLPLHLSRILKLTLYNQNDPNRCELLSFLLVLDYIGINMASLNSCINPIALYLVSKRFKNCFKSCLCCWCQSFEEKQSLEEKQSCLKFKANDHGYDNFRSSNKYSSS
The experiment in a line: (§2) Antagonist activity at ETB receptor in human BSMC assessed as inhibition of endothelin-1 or 3-mediated Ca2+ mobilization preincubated for 5 mins followed by endothelin-1 or 3 addition by fura-2/AM dye-based spectrofluorimetric method. The format is functional. For orientation: Calcium assays in cells follow changes in intracellular calcium, usually with a dye or a luminescent sensor.

The target in series [17] is T5, Endothelin receptor type B (Homo sapiens, UniProt P24530).
T5 sequence (P24530 whole entry): T4 sequence (whole entry)
The series is described as §2. Format: functional.

The nature of series [18]: Drug level in human liver microsomes treated with 4-(tert-Butyl)-N-(6-ethoxy-5-(2-methoxyphenoxy)-[2,2'-bipyrimidin]-4-yl)benzenesulfonamide at 5 uM in presence of NADPH after 30 mins by LC-MS/MS analysis. Format: ADME. The conditions noted are these: 0.5 h. An outline of the steps:
as §1

For series [19], the target named is T2, Cytochrome P450 2C9. The experiment in a line: Drug level assessed as human recombinant CYP2C9-mediated compound formation treated with 4-(tert-Butyl)-N-(6-ethoxy-5-(2-methoxyphenoxy)-[2,2'-bipyrimidin]-4-yl)benzenesulfonamide at 5 uM in presence of NADPH after 30 mins by LC-MS/MS analysis. Format: ADME. To be noted: recombinant enzyme, 0.5 h. In outline: as §1

Series [20] deals with T3, Cytochrome P450 3A4. The series is described as follows: Drug level assessed as human recombinant CYP3A4-mediated compound formation treated with 4-(tert-Butyl)-N-(6-ethoxy-5-(2-methoxyphenoxy)-[2,2'-bipyrimidin]-4-yl)benzenesulfonamide at 5 uM in presence of NADPH after 30 mins by LC-MS/MS analysis. To be noted: recombinant enzyme, 0.5 h. The format is ADME. In outline:
as §1

Where a SMILES comes first, the peptide text is derived from it. [ ]: non-standard residue; d: D form.

T2 sequence (P11712 whole entry): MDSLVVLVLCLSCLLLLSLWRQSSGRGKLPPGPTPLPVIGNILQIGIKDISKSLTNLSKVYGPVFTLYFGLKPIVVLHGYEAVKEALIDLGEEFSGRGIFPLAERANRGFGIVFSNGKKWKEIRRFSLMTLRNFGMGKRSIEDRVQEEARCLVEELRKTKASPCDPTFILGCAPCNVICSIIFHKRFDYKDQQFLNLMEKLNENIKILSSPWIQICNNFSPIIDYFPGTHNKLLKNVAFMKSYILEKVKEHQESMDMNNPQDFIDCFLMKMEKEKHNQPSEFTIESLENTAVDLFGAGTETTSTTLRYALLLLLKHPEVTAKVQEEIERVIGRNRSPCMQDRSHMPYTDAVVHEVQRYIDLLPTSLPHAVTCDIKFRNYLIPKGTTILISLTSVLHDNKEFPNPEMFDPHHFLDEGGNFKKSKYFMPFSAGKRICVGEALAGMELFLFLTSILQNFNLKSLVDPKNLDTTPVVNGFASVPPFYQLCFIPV
T3 sequence (P08684 whole entry): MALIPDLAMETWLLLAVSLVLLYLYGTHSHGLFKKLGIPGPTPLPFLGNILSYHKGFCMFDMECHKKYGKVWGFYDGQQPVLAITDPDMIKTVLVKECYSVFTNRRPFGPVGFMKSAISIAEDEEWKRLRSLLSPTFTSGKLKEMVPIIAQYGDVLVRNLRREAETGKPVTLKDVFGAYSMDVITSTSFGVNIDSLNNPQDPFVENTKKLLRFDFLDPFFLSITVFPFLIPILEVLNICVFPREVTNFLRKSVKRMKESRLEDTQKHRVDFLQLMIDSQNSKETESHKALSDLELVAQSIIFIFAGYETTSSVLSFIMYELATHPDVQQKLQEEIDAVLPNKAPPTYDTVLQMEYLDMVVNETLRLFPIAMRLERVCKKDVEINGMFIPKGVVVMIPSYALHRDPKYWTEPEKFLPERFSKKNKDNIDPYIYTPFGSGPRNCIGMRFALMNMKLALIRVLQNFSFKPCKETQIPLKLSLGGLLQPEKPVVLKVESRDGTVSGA
Sequence of Cytochrome P450 2D6 (P10635 whole entry): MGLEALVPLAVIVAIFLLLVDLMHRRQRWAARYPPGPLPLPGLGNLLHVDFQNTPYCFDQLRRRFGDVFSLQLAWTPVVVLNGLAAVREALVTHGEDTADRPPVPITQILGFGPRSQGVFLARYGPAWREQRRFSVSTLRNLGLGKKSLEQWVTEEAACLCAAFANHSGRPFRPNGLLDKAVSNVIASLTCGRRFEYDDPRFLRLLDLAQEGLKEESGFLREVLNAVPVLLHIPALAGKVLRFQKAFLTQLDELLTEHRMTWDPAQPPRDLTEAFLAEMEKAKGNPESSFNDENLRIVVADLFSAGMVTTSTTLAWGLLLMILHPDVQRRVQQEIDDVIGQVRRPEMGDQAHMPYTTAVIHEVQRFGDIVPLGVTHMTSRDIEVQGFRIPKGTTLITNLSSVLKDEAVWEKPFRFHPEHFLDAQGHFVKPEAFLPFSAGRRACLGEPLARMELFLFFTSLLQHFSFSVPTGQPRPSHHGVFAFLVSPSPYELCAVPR

Regarding `CC(C)C[C@@H]1NC(=O)[C@@H](C(C)C)NC(=O)[C@@H]2CCCN2C(=O)[C@@H](CC(=O)O)NC(=O)[C@@H](Cc2c[nH]c3ccccc23)NC1=O` [BQ-123] (cyclo(L[dW][dD]P[dV])), the IC50 at Endothelin-1 receptor stood at 0.62 nM.
As to `COc1ccccc1Oc1c(NS(=O)(=O)c2ccc(C(C)(C)C)cc2)nc(-c2ncccn2)nc1OCCO` [BOSENTAN], the Stability is more than 99% at Cytochrome P450 2D6, 75.8% on Cytochrome P450 2C9 [4] and 20.9% at Cytochrome P450 3A4 [11]. Besides, the Drug metabolism result (in series [1]; on Cytochrome P450 2C9 [2]; in [3]; on Cytochrome P450 3A4 [8]; in series [9]; on Cytochrome P450 3A4 [10]) was “Metabolite_Detected” throughout. Besides, the Drug metabolism entry at Cytochrome P450 3A4 [12] is recorded as “Metabolite_Detected”. In [5], the IC50 at 24 h came to 196000 nM. In addition, the remaining at 0.5 h, 5 µM in series [6] amounted to 91.6%. Besides, the Retention_time in series [7] turned out to be 5.1 min.
For `COc1ccccc1Oc1c(NS(=O)(=O)c2ccc(C(C)(C)CO)cc2)nc(-c2ncccn2)nc1OCCO`, the Drug metabolism result (in series [13]; on Cytochrome P450 3A4 [14]; at Cytochrome P450 2C9 [15]) was “Metabolite_Detected” throughout. Also, in series [7], the Retention_time came to 3.79 min.
As to `CCCC[C@@H](NC(=O)[C@@H](Cc1cn(C(=O)OC)c2ccccc12)NC(=O)[C@H](CC(C)(C)C)NC(=O)N1[C@H](C)CCC[C@@H]1C)C(=O)O`, the Kb in series [16] is 0.5 nM. For the same compound, the half-inhibitory concentration (IC50) in series [17] is 0.41 nM.
Take `CCOc1nc(-c2ncccn2)nc(NS(=O)(=O)c2ccc(C(C)(C)CO)cc2)c1Oc1ccccc1OC`: the Drug metabolism result (in series [18]; at Cytochrome P450 2C9 [19]; at Cytochrome P450 3A4 [20]) was “Metabolite_Detected” each time. Moreover, in series [7], the Retention_time is 4.99 min.

For orientation: IC50 means the concentration needed to halve the response being measured. Usually Kb stands for the equilibrium dissociation constant of an antagonist, usually derived from a functional assay.

Source of the values: ChEMBL document CHEMBL3861962 (Eur J Med Chem, 2016).
